Measurements reported in ChEMBL document CHEMBL1821580, “Design, synthesis and bioevaluation of novel candidate selective estrogen receptor modulators” (Eur J Med Chem, 2011).
Values belong to the molecule of their own block, whether it stands above or below them. Calls of active or inactive are those of the source. No cut-off for these calls is given here.

Legend:
[1] = test system: MCF7; test: Cytotoxicity activity against human MCF7 cells by MTS assay; format: functional, cell-based
Summary of the method: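 MCF-7 cells in DMEM with 10% heat-inactivated FBS, seeded at 30,000 cells/well in 24-well plates. After compound treatment, viability was read by MTS assay (CellTiter 96 AQueous). Run in triplicate.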

[2] = test system: MOLT-4; test: Cytostatic activity against human Molt4/C8 cells after 3 days by coulter counter assay; format: functional, cell-based; details: MOLT-4, 72 h
Summary of the method: (§1)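 Tumor cells seeded in 96-well plates and exposed to a range of compound concentrations. Exposure was 2 days for L1210 and 3 days for Molt4/C8 and CEM. Cell number was counted on a Coulter particle counter. IC50 is the concentration inhibiting proliferation by 50%. Run in triplicate.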

[3] = test system: L1210; test: Cytostatic activity against mouse L1210 cells after 2 days by coulter counter assay; format: functional, cell-based; details: L1210, 48 h; summary of the method: as §1
[4] = test system: CCRF-CEM; test: Cytostatic activity against human CEM cells after 3 days by coulter counter assay; format: functional, cell-based; details: 72 h; summary of the method: as §1
[5] = target: T1, Estrogen receptor (Homo sapiens) (UniProt P03372); test: Binding affinity to estrogen receptor alpha in human MCF7 cells assessed as NR peptide-ERalpha complex formation at 2.5 uM by colorimetric ELISA; format: cell-based
T1 sequence (whole entry): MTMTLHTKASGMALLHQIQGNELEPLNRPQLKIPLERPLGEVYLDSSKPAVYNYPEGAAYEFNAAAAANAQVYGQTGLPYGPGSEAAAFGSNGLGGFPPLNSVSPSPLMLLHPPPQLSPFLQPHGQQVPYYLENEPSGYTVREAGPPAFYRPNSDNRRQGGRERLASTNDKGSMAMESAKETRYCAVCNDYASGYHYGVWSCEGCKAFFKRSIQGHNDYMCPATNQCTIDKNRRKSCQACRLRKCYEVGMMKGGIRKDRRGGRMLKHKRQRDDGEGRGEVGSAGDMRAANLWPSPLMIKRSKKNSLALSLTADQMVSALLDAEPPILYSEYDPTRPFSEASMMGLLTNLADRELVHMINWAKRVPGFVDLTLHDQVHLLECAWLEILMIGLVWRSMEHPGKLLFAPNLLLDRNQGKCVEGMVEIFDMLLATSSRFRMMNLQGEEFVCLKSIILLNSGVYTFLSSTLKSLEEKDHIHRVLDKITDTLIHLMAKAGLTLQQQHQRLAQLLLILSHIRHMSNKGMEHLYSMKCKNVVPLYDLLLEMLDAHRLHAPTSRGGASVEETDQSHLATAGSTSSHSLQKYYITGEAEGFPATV

[6] = target: T1, Estrogen receptor (Homo sapiens); test: Binding affinity to estrogen receptor alpha in human MCF7 cells assessed as NR peptide-ERalpha complex formation at 25 uM by colorimetric ELISA; format: cell-based

SMILES: CN(C)CCOc1ccc(Cc2c(O)ccc3ccccc23)cc1
IC50 [1]: 10.2 µM

SMILES: Oc1ccc2ccccc2c1Cc1ccc(OCCN2CCCCC2)cc1
IC50 [1]: 6.82 µM

SMILES: CC(=O)OC1CCN(C(c2ccc(Cl)cc2)c2c(O)ccc3ccccc23)CC1 (single isomer, unassigned; (+))
IC50 [2]: 35 µM
IC50 [3]: 41 µM
IC50 [4]: 28 µM

SMILES: CCN(CC)CCOc1ccc(Cc2c(O)ccc3ccccc23)cc1
IC50 [1]: 6.2 µM

SMILES: CCN(CC)CCOc1ccc(C(c2c(O)ccc3ccccc23)N2CCC(O)CC2)cc1 (racemic)
IC50 [1]: 19 µM

SMILES: Oc1ccc2ccccc2c1C(c1ccncc1)N1CCC(O)CC1 (single isomer, unassigned; (+))
IC50 [2]: 107 µM
IC50 [3]: 154 µM
IC50 [4]: 133 µM

SMILES: Oc1ccc2ccccc2c1C(c1ccccn1)N1CCC(O)CC1 (single isomer, unassigned; (+))
IC50 [2]: 52 µM
IC50 [3]: 118 µM
IC50 [4]: 54 µM

SMILES: CC(=O)OC1CCN(C(c2ccccn2)c2c(O)ccc3ccccc23)CC1 (configuration not stated)
IC50 [2]: 49 µM
IC50 [3]: 92 µM
IC50 [4]: 55 µM

SMILES: CC(C)N(CCOc1ccc(C(c2c(O)ccc3ccccc23)N2CCC(O)CC2)cc1)C(C)C (racemic)
IC50 [1]: 52.3 µM

Activity [5]: Active
Activity [6]: Active
SMILES: CC1CCN(CCOc2ccc(Cc3c(O)ccc4ccccc34)cc2)CC1
IC50 [1]: 4.38 µM

SMILES: CC(=O)OC1CCN(C(c2ccc(C)cc2)c2c(O)ccc3ccccc23)CC1 (single isomer, unassigned; (+))
IC50 [2]: 47 µM
IC50 [3]: 45 µM
IC50 [4]: 35 µM

SMILES: Oc1ccc2ccccc2c1Cc1ccc(OCCN2CCOCC2)cc1
IC50 [1]: > 25 µM

SMILES: Oc1ccc2ccccc2c1C(c1ccc(OCCN2CCCCC2)cc1)N1CCC(O)CC1 (racemic)
IC50 [1]: 36.4 µM

SMILES: COc1ccc(C(c2c(O)ccc3ccccc23)N2CCC(O)CC2)cc1OC (single isomer, unassigned; (-))
IC50 [2]: 18 µM
IC50 [3]: 50 µM
IC50 [4]: 25 µM

SMILES: Oc1ccc2ccccc2c1C(c1ccc(F)cc1)N1CCC(O)CC1 (single isomer, unassigned; (-))
IC50 [2]: 41 µM
IC50 [3]: 44 µM
IC50 [4]: 24 µM

SMILES: CC(=O)OC1CCN(C(c2ccc(Cl)c(Cl)c2)c2c(O)ccc3ccccc23)CC1 (single isomer, unassigned; (+))
IC50 [2]: 34 µM
IC50 [3]: 31 µM
IC50 [4]: 15 µM

SMILES: Oc1ccc2ccccc2c1C(c1ccc(OCCN2CCOCC2)cc1)N1CCC(O)CC1 (racemic)
IC50 [1]: 424 µM

SMILES: Oc1ccc2ccccc2c1C(c1ccc(Cl)cc1)N1CCC(O)CC1 (single isomer, unassigned; (-))
IC50 [2]: 33 µM
IC50 [3]: 46 µM
IC50 [4]: 19 µM

SMILES: Cc1ccc(C(c2c(O)ccc3ccccc23)N2CCC(O)CC2)cc1 (single isomer, unassigned; (-))
IC50 [2]: 39 µM
IC50 [3]: 44 µM
IC50 [4]: 29 µM

SMILES: Oc1ccc2ccccc2c1C(c1ccccc1)N1CCC(O)CC1 (configuration not stated)
IC50 [2]: 43 µM
IC50 [3]: 50 µM
IC50 [4]: 36 µM

SMILES: Oc1ccc2ccccc2c1C(c1ccc2c(c1)OCO2)N1CCC(O)CC1 (single isomer, unassigned; (-))
IC50 [2]: 44 µM
IC50 [3]: 45 µM
IC50 [4]: 37 µM

SMILES: CC/C(=C(\c1ccccc1)c1ccc(OCCN(C)C)cc1)c1ccccc1 [TAMOXIFEN]
IC50 [1]: 31 µM

SMILES: CN(C)CCOc1ccc(C(c2c(O)ccc3ccccc23)N2CCC(O)CC2)cc1 (racemic)
IC50 [1]: 22.6 µM

SMILES: CC(C)N(CCOc1ccc(Cc2c(O)ccc3ccccc23)cc1)C(C)C
IC50 [1]: 7.54 µM

SMILES: COc1ccc(C(c2c(O)ccc3ccccc23)N2CCC(OC(C)=O)CC2)cc1OC (single isomer, unassigned; (+))
IC50 [2]: 12 µM
IC50 [3]: 48 µM
IC50 [4]: 24 µM

SMILES: COc1ccc(C(c2c(O)ccc3ccccc23)N2CCC(O)CC2)cc1 (configuration not stated)
IC50 [2]: 35 µM
IC50 [3]: 42 µM
IC50 [4]: 14 µM

SMILES: COc1ccc(C(c2c(O)ccc3ccccc23)N2CCC(OC(C)=O)CC2)cc1 (single isomer, unassigned; (+))
IC50 [2]: 42 µM
IC50 [3]: 43 µM
IC50 [4]: 22 µM

SMILES: Oc1ccc2ccccc2c1Cc1ccc(OCCN2CCCC2)cc1
IC50 [1]: 6.71 µM

SMILES: Oc1ccc2ccccc2c1C(c1ccc(OCCN2CCCC2)cc1)N1CCC(O)CC1 (racemic)
IC50 [1]: 37.5 µM

SMILES: CC(=O)OC1CCN(C(c2ccncc2)c2c(O)ccc3ccccc23)CC1 (single isomer, unassigned; (-))
IC50 [2]: 59 µM
IC50 [3]: 80 µM
IC50 [4]: 79 µM

SMILES: Oc1ccc2ccccc2c1C(c1ccc(Cl)c(Cl)c1)N1CCC(O)CC1 (configuration not stated)
IC50 [2]: 36 µM
IC50 [3]: 43 µM
IC50 [4]: 17 µM

SMILES: CC(=O)OC1CCN(C(c2ccccc2)c2c(O)ccc3ccccc23)CC1 (single isomer, unassigned; (+))
IC50 [2]: 38 µM
IC50 [3]: 58 µM
IC50 [4]: 31 µM

SMILES: CC(=O)OC1CCN(C(c2ccc3c(c2)OCO3)c2c(O)ccc3ccccc23)CC1 (configuration not stated)
IC50 [2]: 69 µM
IC50 [3]: 48 µM
IC50 [4]: 51 µM

SMILES: CC(=O)OC1CCN(C(c2ccc(F)cc2)c2c(O)ccc3ccccc23)CC1 (single isomer, unassigned; (+))
IC50 [2]: 40 µM
IC50 [3]: 45 µM
IC50 [4]: 27 µM

SMILES: Oc1ccc2ccccc2c1Cc1ccc(OCCN2CCCCCC2)cc1
IC50 [1]: 6.21 µM
